Source: PMC12018814 (Plant Biotechnology Journal, 2025)

Test system: Ach15909
Test: HPLC of salidroside formed
Type: biochemical, Astilbe chinensis
Conditions: 2 mM UDP-glucose, 0.05-2.0 mM tyrosol, 50 mM PB pH 8.0, 37 °C, 30 min
Procedure, shortened: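 Recombinant A. chinensis UGT was expressed in E. coli Rosetta 2 (DE3), Ni-NTA purified with an imidazole gradient, exchanged into PBS pH 7.4, and quantified by BCA. Reactions were started by adding protein and quenched for C18 HPLC (0.1% formic acid water/acetonitrile gradient, 275 nm). Salidroside was quantified against an external standard curve, in triplicate, with kinetic parameters from non-linear fitting.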

Km: 740 ± 200 µM
SMILES: OCCc1ccc(O)cc1 [compound 1, tyrosol]
